Test results taken from ChEMBL document CHEMBL1128367, “Synthesis of 4"-deoxy motilides: identification of a potent and orally active prokinetic drug candidate” (J Med Chem, 1995).

Assays:
[1] = Activity relative to erythromycin A
[2] = species on record: Oryctolagus cuniculus; assay: The compound was tested in vitro for prokinetic activity as smooth muscle contractility in isolated rabbit duodenum; type: functional, Muscle tissue
[3] = Oral bioavailability in dog; type: ADME, organism-based, Canis lupus familiaris; details: in vivo
How it was run: (§1)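 Groups of fasted male/female beagle dogs received the lactobionate salt as a 2 mg/mL solution, at 0.5 mg/kg iv or 1 mg/kg po. Blood was sampled at set times over 12 h. Parent drug was extracted from alkalized plasma with EtOAc:hexane (1:1) and measured by reverse-phase HPLC (pH 6.9 phosphate mobile phase) with oxidative electrochemical detection. The assay was linear over 0-500 ng/mL, with LOQ ~7 ng/mL.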

[4] = Half life period after oral administration in the dog; type: ADME, organism-based, Canis lupus familiaris; details: in vivo; how it was run: as §1

CC[C@H]1OC(=O)[C@H](C)[C@@H](O[C@H]2C[C@@](C)(OC)[C@@H](O)[C@H](C)O2)[C@H](C)[C@@H](O[C@@H]2O[C@H](C)C[C@H](NC)[C@H]2O)[C@@]2(C)CC(C)=C(O2)[C@H](C)[C@@H](O)[C@]1(C)O
Relative activity [1]: 1.3
pED50 [2]: 7.1

CC[C@H]1OC(=O)[C@H](C)[C@@H](O[C@H]2C[C@@](C)(OC)[C@@H](O)[C@H](C)O2)[C@H](C)[C@@H](O[C@@H]2O[C@H](C)C[C@H](N(C)C)[C@H]2O)[C@](C)(O)C[C@@H](C)C(=O)[C@H](C)[C@@H](O)[C@]1(C)O [ERYTHROMYCIN]
pED50 [2]: 5.85

CC[C@H]1OC(=O)[C@H](C)[C@@H](O[C@H]2C[C@@](C)(OC)[C@@H](O)[C@H](C)O2)[C@H](C)[C@@H](O[C@@H]2O[C@H](C)C[C@H](N(C)CC)[C@H]2O)[C@@]2(C)CC(C)=C(O2)[C@H](C)[C@@H](O)[C@]1(C)O
Relative activity [1]: 2.6
bioavailability [3]: 1.4%
pED50 [2]: 8.45
half-life [4]: 144 min

CC[C@H]1OC(=O)[C@H](C)[C@@H](O[C@H]2C[C@@](C)(OC)C[C@H](C)O2)[C@H](C)[C@@H](O[C@@H]2O[C@H](C)C[C@H](NC)[C@H]2O)[C@@]2(C)CC(C)=C(O2)[C@H](C)[C@@H](O)[C@H]1C
Relative activity [1]: > 6.15
bioavailability [3]: 23.8%
pED50 [2]: >12
half-life [4]: 120 min

CC[C@H]1OC(=O)[C@H](C)[C@@H](O[C@H]2C[C@@](C)(OC)C[C@H](C)O2)[C@H](C)[C@@H](O[C@@H]2O[C@H](C)C[C@H](N(C)C)[C@H]2O)[C@@]2(C)CC(C)=C(O2)[C@H](C)[C@@H](O)[C@H]1C
Relative activity [1]: 5.41
pED50 [2]: 11.26

CC[C@H]1OC(=O)[C@H](C)[C@@H](O[C@H]2C[C@@](C)(OC)[C@@H](O)[C@H](C)O2)[C@H](C)[C@@H](O[C@@H]2O[C@H](C)C[C@H](N(C)C)[C@H]2O)[C@@]2(C)CC(C)=C(O2)[C@H](C)[C@@H](O)[C@H]1C
Relative activity [1]: 2.83
pED50 [2]: 8.68

CC[C@H]1OC(=O)[C@H](C)[C@@H](O[C@H]2C[C@@](C)(OC)C[C@H](C)O2)[C@H](C)[C@@H](O[C@@H]2O[C@H](C)C[C@H](N(C)CC)[C@H]2O)[C@@]2(C)CC(C)=C(O2)[C@H](C)[C@@H](O)[C@]1(C)O
Relative activity [1]: 5.3
bioavailability [3]: 2.7%
pED50 [2]: 11.15
half-life [4]: 156 min

CC[C@H]1OC(=O)[C@H](C)[C@@H](O[C@H]2C[C@@](C)(OC)C[C@H](C)O2)[C@H](C)[C@@H](O[C@@H]2O[C@H](C)C[C@H](N(C)C)[C@H]2O)[C@@]2(C)CC(C)=C(O2)[C@H](C)[C@@H](O)[C@]1(C)O
Relative activity [1]: 2.56
pED50 [2]: 8.41

CC[C@H]1OC(=O)[C@H](C)[C@@H](O[C@H]2C[C@@](C)(OC)C[C@H](C)O2)[C@H](C)[C@@H](O[C@@H]2O[C@H](C)C[C@H](NC)[C@H]2O)[C@@]2(C)CC(C)=C(O2)[C@H](C)[C@@H](O)[C@]1(C)O
Relative activity [1]: 3.89
pED50 [2]: 9.74

CC[C@H]1OC(=O)[C@H](C)[C@@H](O[C@H]2C[C@@](C)(OC)C[C@H](C)O2)[C@H](C)[C@@H](O[C@@H]2O[C@H](C)C[C@H](N(C)CC)[C@H]2O)[C@@]2(C)CC(C)=C(O2)[C@H](C)[C@@H](O)[C@H]1C [ALEMCINAL]
Relative activity [1]: > 6.15
bioavailability [3]: 39%
pED50 [2]: >12
half-life [4]: 330 min

CC[C@H]1OC(=O)[C@H](C)[C@@H](O[C@H]2C[C@@](C)(OC)[C@@H](O)[C@H](C)O2)[C@H](C)[C@@H](O[C@@H]2O[C@H](C)C[C@H](N(C)C)[C@H]2O)[C@@]2(C)CC(C)=C(O2)[C@H](C)[C@@H](O)[C@]1(C)O
Relative activity [1]: 2.55
pED50 [2]: 8.4
